In publication PMC6543826 (Bioorganic chemistry, 2018):
Several values for one entry are separate records, joined by “and”; a condition that tells them apart may be missing. Equal values may be shown once.

Assays:
T-47D = assay: cells; assay type: cell-based
K-562 = assay: cells; assay type: cell-based
UACC-62 = assay: cells; assay type: cell-based
U251 = assay: cells; assay type: cell-based
SK-MEL-28 = assay: cells; assay type: cell-based
[1] = test system: NCI-60 panel of tumor cell lines
BT-549 = assay: cells; assay type: cell-based
NCI-H460 = assay: cells; assay type: cell-based
SF-268 = assay: cells; assay type: cell-based
JNK2 = JNK2 (Homo sapiens, UniProt P45984); assay: in vitro kinase assay, GST-c-Jun; assay type: biochemical
Sequence of JNK2 (P45984 whole entry): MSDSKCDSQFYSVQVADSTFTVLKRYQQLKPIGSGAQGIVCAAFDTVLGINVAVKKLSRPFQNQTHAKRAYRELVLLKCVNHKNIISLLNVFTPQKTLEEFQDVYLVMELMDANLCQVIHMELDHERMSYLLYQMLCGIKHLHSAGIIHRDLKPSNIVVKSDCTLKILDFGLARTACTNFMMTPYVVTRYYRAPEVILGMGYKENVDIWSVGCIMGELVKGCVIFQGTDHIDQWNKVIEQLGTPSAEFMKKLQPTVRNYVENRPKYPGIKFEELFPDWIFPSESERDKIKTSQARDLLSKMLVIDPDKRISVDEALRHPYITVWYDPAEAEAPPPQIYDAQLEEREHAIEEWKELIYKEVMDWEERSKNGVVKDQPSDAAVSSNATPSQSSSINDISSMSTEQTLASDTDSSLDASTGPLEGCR

IGROV1 = assay: cells; assay type: cell-based
HOP-92 = assay: cells; assay type: cell-based
NCI-H522 = assay: cells; assay type: cell-based
OVCAR-8 = assay: cells; assay type: cell-based
HOP-62 = assay: cells; assay type: cell-based
SF-539 = assay: cells; assay type: cell-based
SN12C = assay: cells; assay type: cell-based
MCF7 = assay: cells; assay type: cell-based
M14 = assay: cells; assay type: cell-based
OVCAR-3 = assay: cells; assay type: cell-based
CCRF-CEM = assay: cells; assay type: cell-based
MALME-3M = assay: cells; assay type: cell-based
SNB-75 = assay: cells; assay type: cell-based
HCT-15 = assay: cells; assay type: cell-based
MDA-MB-468 = assay: cells; assay type: cell-based
KM 12 = assay: cells; assay type: cell-based
A549/ATCC = assay: cells; assay type: cell-based
LOX IMVI = assay: cells; assay type: cell-based
DU-145 = assay: cells; assay type: cell-based
SK-MEL-5 = assay: cells; assay type: cell-based
NCI-H322M = assay: cells; assay type: cell-based
UO-31 = assay: cells; assay type: cell-based
ERK2 = ERK2 (Rattus norvegicus, UniProt P63086); assay: in vitro radioactive kinase assay, Ets-1 phosphorylation by ERK2; assay type: biochemical
Sequence of ERK2 (P63086 whole entry): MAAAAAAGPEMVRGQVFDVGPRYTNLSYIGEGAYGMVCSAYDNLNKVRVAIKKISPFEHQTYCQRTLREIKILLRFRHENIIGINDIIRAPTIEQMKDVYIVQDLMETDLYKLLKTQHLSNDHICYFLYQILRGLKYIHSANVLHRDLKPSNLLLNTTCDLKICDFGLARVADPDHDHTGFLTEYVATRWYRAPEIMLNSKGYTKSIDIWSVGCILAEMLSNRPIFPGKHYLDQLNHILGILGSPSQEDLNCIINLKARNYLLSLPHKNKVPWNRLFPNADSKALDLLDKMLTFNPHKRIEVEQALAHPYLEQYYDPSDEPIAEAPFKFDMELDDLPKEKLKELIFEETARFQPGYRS
Method in brief: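 Activated rat ERK2 (2 nM) was tested with His-Ets-1 (1–138) at 28–30 °C in HEPES pH 7.5 buffer with 11 mM MgCl2, BSA and 5% DMSO. Reactions were started with [γ-32P]ATP (10 or 100 μM).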

HCT-116 = assay: cells; assay type: cell-based
PC-3 = assay: cells; assay type: cell-based
SNB-19 = assay: cells; assay type: cell-based

O=C1c2ccccc2C(=O)c2c1oc1c2c(=O)[nH]c2ccc(Cl)cc21 [3b, 2-Chloronaphtho[2′,3′:4,5]furo[3,2-c]quinoline-6,7,12(5H)-trione]
GI50 (T-47D; Homo sapiens, T47D): 260 nM
CC50 (T-47D; Homo sapiens, T47D, read-out: LC50): 5130 nM
Growth percent (G%) (T-47D; T-47D, 10^−5 M, 48 h): −58.11%
TGI (T-47D; T-47D, five-dose): 980 nM
GI50 (K-562; Homo sapiens, K562): 370 nM
CC50 (K-562; Homo sapiens, K562, read-out: LC50): 50100 nM
Growth percent (G%) (K-562; K-562, 10^−5 M, 48 h): 12.90%
TGI (K-562; K-562, five-dose): 2000 nM
GI50 (UACC-62; Homo sapiens, UACC-62): 280 nM
CC50 (UACC-62; Homo sapiens, UACC-62, read-out: LC50): 3980 nM
Growth percent (G%) (UACC-62; UACC-62, 10^−5 M, 48 h): 75.08%
TGI (UACC-62; UACC-62, five-dose): 1150 nM
GI50 (U251; Homo sapiens, U-251): 270 nM
CC50 (U251; Homo sapiens, U-251, read-out: LC50): 2820 nM
Growth percent (G%) (U251; U251, 10^−5 M, 48 h): −77.55%
TGI (U251; U251, five-dose): 760 nM
GI50 (SK-MEL-28; Homo sapiens, SK-MEL-28): 340 nM
CC50 (SK-MEL-28; Homo sapiens, SK-MEL-28, read-out: LC50): 4680 nM
Growth percent (G%) (SK-MEL-28; SK-MEL-28, 10^−5 M, 48 h): −11.84%
TGI (SK-MEL-28; SK-MEL-28, five-dose): 1230 nM
Average G% ([1]; average over tested NCI-60 cell lines, 10^−5 M (10 μM), 48 h): −4.7% and −4.5% and −4.69%
TGI values, range over all cell lines ([1]; five-dose): 350 to 27540 nM
TGI, average ([1]; five-dose): 1020 nM
Growth percent (G%) (BT-549; BT-549, 10^−5 M, 48 h): 37.99%
TGI (BT-549; BT-549, five-dose): 1320 nM
GI50 (BT-549; Homo sapiens, BT-549): 300 nM
CC50 (BT-549; Homo sapiens, BT-549, read-out: LC50): 6760 nM
GI50 (NCI-H460; Homo sapiens, NCI-H460): 220 nM
CC50 (NCI-H460; Homo sapiens, NCI-H460, read-out: LC50): 1480 nM
Growth percent (G%) (NCI-H460; NCI-H460, 10^−5 M, 48 h): −69.73%
TGI (NCI-H460; NCI-H460, five-dose): 490 nM
GI50 (SF-268; Homo sapiens, SF-268): 460 nM
CC50 (SF-268; Homo sapiens, SF-268, read-out: LC50): 49000 nM
Growth percent (G%) (SF-268; SF-268, 10^−5 M, 48 h): −31.69%
TGI (SF-268; SF-268, five-dose): 3980 nM
IC50 (JNK2): 24000 ± 1240 nM
ability to inhibit JNK2 (in words) (JNK2): little tendency to inhibit
GI50 (IGROV1; Homo sapiens, IGROV-1): 220 nM
CC50 (IGROV1; Homo sapiens, IGROV-1, read-out: LC50): 3470 nM
Growth percent (G%) (IGROV1; IGROV1, 10^−5 M, 48 h): −3.63%
TGI (IGROV1; IGROV1, five-dose): 740 nM
Growth percent (G%) (HOP-92; HOP-92, 10^−5 M, 48 h): −37.24%
TGI (HOP-92; HOP-92, five-dose): 390 nM
GI50 (HOP-92; Homo sapiens, HOP-92): 150 nM
CC50 (HOP-92; Homo sapiens, HOP-92, read-out: LC50): 1000 nM
GI50 (NCI-H522; Homo sapiens, NCI-H522): 320 nM
CC50 (NCI-H522; Homo sapiens, NCI-H522, read-out: LC50): 8130 nM
Growth percent (G%) (NCI-H522; NCI-H522, 10^−5 M, 48 h): −16.76%
TGI (NCI-H522; NCI-H522, five-dose): 1380 nM
GI50 (OVCAR-8; Homo sapiens, OVCAR-8): 390 nM
CC50 (OVCAR-8; Homo sapiens, OVCAR-8, read-out: LC50): 30200 nM
Growth percent (G%) (OVCAR-8; OVCAR-8, 10^−5 M, 48 h): −27.45%
TGI (OVCAR-8; OVCAR-8, five-dose): 2290 nM
Growth percent (G%) (HOP-62; HOP-62, 10^−5 M, 48 h): −38.70%
TGI (HOP-62; HOP-62, five-dose): 650 nM
GI50 (HOP-62; Homo sapiens, HOP-62): 200 nM
CC50 (HOP-62; Homo sapiens, HOP-62, read-out: LC50): 3240 nM
GI50 (SF-539; Homo sapiens, SF-539): 230 nM
CC50 (SF-539; Homo sapiens, SF-539, read-out: LC50): 2090 nM
Growth percent (G%) (SF-539; SF-539, 10^−5 M, 48 h): −27.99%
TGI (SF-539; SF-539, five-dose): 560 nM
Growth percent (G%) (SN12C; 10^−5 M, 48 h): −26.26%
GI50 (SN12C; Homo sapiens): 200 nM
CC50 (SN12C; Homo sapiens, read-out: LC50): 1350 nM
TGI (SN12C; five-dose): 470 nM
GI50 (MCF7; Homo sapiens, MCF7): 230 nM
CC50 (MCF7; Homo sapiens, MCF7, read-out: LC50): 18600 nM
Growth percent (G%) (MCF7; MCF7, 10^−5 M, 48 h): 0.70%
TGI (MCF7; MCF7, five-dose): 1050 nM
GI50 (M14; Homo sapiens, M14): 400 nM
CC50 (M14; Homo sapiens, M14, read-out: LC50): 4570 nM
Growth percent (G%) (M14; M14, 10^−5 M, 48 h): 10.44%
TGI (M14; M14, five-dose): 1510 nM
GI50 (OVCAR-3; Homo sapiens, OVCAR-3): 240 nM
CC50 (OVCAR-3; Homo sapiens, OVCAR-3, read-out: LC50): 1820 nM
Growth percent (G%) (OVCAR-3; OVCAR-3, 10^−5 M, 48 h): −68.37%
TGI (OVCAR-3; OVCAR-3, five-dose): 560 nM
Growth percent (G%) (CCRF-CEM; 10^−5 M, 48 h): 29.04%
GI50 (CCRF-CEM; Homo sapiens): 410 nM
CC50 (CCRF-CEM; Homo sapiens, read-out: LC50): > 100000 nM
TGI (CCRF-CEM; five-dose): 4860 nM
GI50 (MALME-3M; Homo sapiens, Malme-3M): 230 nM
CC50 (MALME-3M; Homo sapiens, Malme-3M, read-out: LC50): 850 nM
Growth percent (G%) (MALME-3M; MALME-3M, 10^−5 M, 48 h): −51.66%
GI50 (SNB-75; Homo sapiens, SNB-75): 160 nM
CC50 (SNB-75; Homo sapiens, SNB-75, read-out: LC50): 1290 nM
Growth percent (G%) (SNB-75; SNB-75, 10^−5 M, 48 h): −9.01%
TGI (SNB-75; SNB-75, five-dose): 420 nM
Growth percent (G%) (HCT-15; HCT-15, 10^−5 M, 48 h): −31.10%
TGI (HCT-15; HCT-15, five-dose): 510 nM
GI50 (HCT-15; Homo sapiens, HCT-15): 210 nM
CC50 (HCT-15; Homo sapiens, HCT-15, read-out: LC50): 2000 nM
GI50 (MDA-MB-468; Homo sapiens, MDA-MB-468): 250 nM
CC50 (MDA-MB-468; Homo sapiens, MDA-MB-468, read-out: LC50): 4570 nM
Growth percent (G%) (MDA-MB-468; MDA-MB-468, 10^−5 M, 48 h): −32.41%
TGI (MDA-MB-468; MDA-MB-468, five-dose): 870 nM
GI50 (KM 12; Homo sapiens, KM12): 450 nM
CC50 (KM 12; Homo sapiens, KM12, read-out: LC50): 27500 nM
Growth percent (G%) (KM 12; KM 12, 10^−5 M, 48 h): 0.12%
TGI (KM 12; KM 12, five-dose): 3020 nM
Growth percent (G%) (A549/ATCC; A549/ATCC, 10^−5 M, 48 h): −0.05%
TGI (A549/ATCC; A549/ATCC, five-dose): 2880 nM
GI50 (A549/ATCC; Homo sapiens, A549): 1020 nM
CC50 (A549/ATCC; Homo sapiens, A549, read-out: LC50): 8320 nM
Growth percent (G%) (LOX IMVI; 10^−5 M, 48 h): 11.13%
GI50 (LOX IMVI; Homo sapiens): 320 nM
CC50 (LOX IMVI; Homo sapiens, read-out: LC50): 3980 nM
TGI (LOX IMVI; five-dose): 1320 nM
Growth percent (G%) (DU-145; DU-145, 10^−5 M, 48 h): −45.39%
TGI (DU-145; DU-145, five-dose): 780 nM
GI50 (DU-145; Homo sapiens, DU-145): 280 nM
CC50 (DU-145; Homo sapiens, DU-145, read-out: LC50): 12300 nM
GI50 (SK-MEL-5; Homo sapiens, SK-MEL-5): 1300 nM
CC50 (SK-MEL-5; Homo sapiens, SK-MEL-5, read-out: LC50): 3720 nM
Growth percent (G%) (SK-MEL-5; SK-MEL-5, 10^−5 M, 48 h): 12.31%
TGI (SK-MEL-5; SK-MEL-5, five-dose): 1200 nM
Growth percent (G%) (NCI-H322M; 10^−5 M, 48 h): 13.98%
GI50 (NCI-H322M; Homo sapiens): 320 nM
CC50 (NCI-H322M; Homo sapiens, read-out: LC50): 7240 nM
TGI (NCI-H322M; five-dose): 1450 nM
GI50 (UO-31; Homo sapiens, UO-31): 190 nM
CC50 (UO-31; Homo sapiens, UO-31, read-out: LC50): 2510 nM
Growth percent (G%) (UO-31; UO-31, 10^−5 M, 48 h): −54.91%
TGI (UO-31; UO-31, five-dose): 600 nM
effect of excess Ets-1 (100 μM) on inhibition of ERK2 (ERK2; 5 μM inhibitor, 100 μM vs 10 μM Ets-1, 100 μM ATP): did not rescue
IC50 (ERK2; ERK2 IC50, 10 μM ATP): 200 ± 10 nM
IC50 (ERK2; ERK2 IC50, 100 μM ATP, 10 μM Ets-1): 600 ± 100 nM
IC50 (ERK2; ERK2 IC50 at 100 μM ATP /10mM Ets-1, Table 4, 100 μM ATP /10mM Ets-1): 600 ± 100 nM
Growth percent (G%) (HCT-116; HCT-116, 10^−5 M, 48 h): −12.24%
TGI (HCT-116; HCT-116, five-dose): 1100 nM
GI50 (HCT-116; Homo sapiens, HCT-116): 310 nM
CC50 (HCT-116; Homo sapiens, HCT-116, read-out: LC50): 4570 nM
GI50 (PC-3; Homo sapiens, PC-3): 180 nM
CC50 (PC-3; Homo sapiens, PC-3, read-out: LC50): 1580 nM
Growth percent (G%) (PC-3; PC-3, 10^−5 M, 48 h): −33.26%
TGI (PC-3; PC-3, five-dose): 460 nM
GI50 (SNB-19; Homo sapiens, SNB-19): 310 nM
CC50 (SNB-19; Homo sapiens, SNB-19, read-out: LC50): 6170 nM
Growth percent (G%) (SNB-19; SNB-19, 10^−5 M, 48 h): 7.11%
TGI (SNB-19; SNB-19, five-dose): 1100 nM
